The target in test [1] is GABA-A receptor; anion channel. As to the kind of experiment: Inhibition of [3H]flunitrazepam binding to GABA-A benzodiazepine receptor of guinea brain. Also on record: species or system Cavia porcellus.
The target of test [2] is T1, Cholecystokinin receptor type A (Rattus norvegicus, UniProt P30551).
T1 sequence (P30551 whole entry): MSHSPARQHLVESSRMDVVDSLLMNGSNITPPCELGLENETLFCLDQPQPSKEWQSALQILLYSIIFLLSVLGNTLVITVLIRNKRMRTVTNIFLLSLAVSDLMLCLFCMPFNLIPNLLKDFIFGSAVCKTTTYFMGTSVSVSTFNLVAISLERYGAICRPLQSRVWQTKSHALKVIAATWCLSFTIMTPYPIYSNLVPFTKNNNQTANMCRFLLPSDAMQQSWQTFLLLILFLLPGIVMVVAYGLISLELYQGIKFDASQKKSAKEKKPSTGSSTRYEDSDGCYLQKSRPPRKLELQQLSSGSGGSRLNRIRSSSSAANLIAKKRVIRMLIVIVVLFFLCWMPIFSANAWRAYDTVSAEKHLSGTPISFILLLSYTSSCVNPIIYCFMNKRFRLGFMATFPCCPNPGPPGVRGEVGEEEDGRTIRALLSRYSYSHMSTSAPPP
As to the kind of experiment: Half-maximal inhibition of [125I]CCK-33 binding to cholecystokinin A receptor from rat pancreatic tissue.

A short description of test [3]: Ratio of IC50 CCK(pancreas)/ IC50BZD (brain). The format is functional.
Test [4] has as its target GABA-A receptor; anion channel. Description: Inhibition of [3H]diazepam binding to GABA-A benzodiazepine receptor of rat brain.
In test [5] the test system is Mus musculus. As to the kind of experiment: Ability to antagonize CCK-8 inhibition of charcoal meal gastric emptying in mice, after oral administration. The format is functional. As to conditions: Stomach. The essentials:
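Mice dosed orally with test compound at one or more dose levels (N ≥ 10/dose) 1 h before CCK-8 (80 μg/kg, sc). CCK-8 given 5 min before a charcoal meal. Gastric emptying measured 5 min after the meal.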

A short description of test [6]: Ratio of IC50 CCK (pancreas)/ IC50 BZD (brain). The format is functional.

In ChEMBL document CHEMBL1124015, “Methods for drug discovery: development of potent, selective, orally effective cholecystokinin antagonists” (J Med Chem, 1988) one finds IC50, Ratio and ED50 data, which are given here for 6 compounds.

Some results are limits rather than exact numbers.

As to `CN1C(=O)[C@H](N)N=C(c2ccccc2)c2ccccc21`, the IC50 was 8.5 µM in test [1] and more than 100 µM in test [2]. Further, the Ratio in test [3] was more than 11.

As for `CN1C(=O)CN=C(c2ccccc2F)c2ccccc21` [RO-054520], the figures for the IC50 in test [4] and in test [2] were 24 nM and 42 µM, respectively. Further, in test [3], the Ratio worked out at 1750.

Consider `O=C(NC1N=C(c2ccccc2)c2ccccc2NC1=O)c1cc2ccccc2[nH]1` (centres undefined), for which the IC50 is more than 100000 nM in test [4] and 0.0047 µM in test [2]. In test [5], this compound gave an ED50 of 0.4 mg/kg. Also, the Ratio in test [6] is given as less than 4.7e-05.

Turning to `CN1C(=O)[C@@H](NC(=O)c2ccc(Br)cc2)N=C(c2ccccc2)c2ccccc21`, the IC50 in test [1] was more than 100 µM; in test [2] it was 0.0029 µM. Also, the ED50 in test [5] came to 0.4 mg/kg. In test [3], the Ratio is on record as less than 1e-05.

`CN1C(=O)CN=C(c2ccccc2)c2ccccc21`: the IC50 in test [4] was determined as 65 nM; in test [2], 24.6 µM. For the same compound, in test [3], the Ratio was 378.

In test [1], `CN1C(=O)[C@H](NC(=O)c2ccc(Br)cc2)N=C(c2ccccc2)c2ccccc21` returned an IC50 of 15 µM. Also, the Ratio in test [3] is given as 0.05.

Usually IC50 stands for the concentration needed to halve the response being measured. A lower IC50 goes with greater potency in that assay. By ED50 is commonly meant the dose that gives a 50% effect, or the effect in half of the subjects. Low readings indicate greater potency, high ones weaker potency.
